{"source": "paper PMC3954946", "about": "(Journal of medicinal chemistry, 2013)", "key": {"HCV genotype 1 (GT-1)": {"system": "HCV genotype 1 (GT-1)", "conditions": "triple combination with Peg-IFN/RBV, genotype-1 naive patients; cited from earlier work"}, "[1]": {"system": "HCV GT-1b Con1 subgenomic replicon", "conditions": "genotype not given; cited from earlier work"}, "[2]": {"system": "HCV GT-1a H77 subgenomic replicon", "assay": "Stable HCV GT-1a H77 subgenomic replicon assay", "assay_type": "cell-based, Hepatitis C virus", "conditions": "for Plasma Shift fold: EC50 with 40% human serum vs without, GT-1a and GT-1b"}, "[3]": {"system": "HCV GT-1b Con1 subgenomic replicon", "assay": "Stable HCV GT-1b Con1 subgenomic replicon assay", "assay_type": "cell-based, Hepatitis C virus"}, "Pharmacokinetics in rat": {"assay": "Pharmacokinetics in rat", "assay_type": "in vivo, Male Wistar/Han (CRL:WI) rats", "conditions": "male, Wistar/Han (CRL:WI), plasma, po"}, "Pharmacokinetics in dog": {"assay": "Pharmacokinetics in dog", "assay_type": "in vivo, Male beagle dogs", "conditions": "male, beagle, plasma, po", "procedure,_shortened": "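Male beagle dogs with free access to food and water received a single oral dose of test compound by gavage in 2% Klucel LF in water. Blood was collected into EDTA tubes at typically 0.25, 0.5, 1, 2, 4, 6, 8 and 24 h post-dose. Plasma concentrations were measured by LC/MS/MS after protein precipitation with acetonitrile.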"}, "[4]": {"system": "GT-1b Con1 transient replicon with NS5B clinical isolates", "assay": "Transient HCV replicon assay, panel of GT-1b NS5B clinical isolates", "assay_type": "cell-based", "conditions": "Hepatitis C virus, GT1B, read-out: mean EC50, GT 1b panel, geometric mean"}}, "data": [{"smiles": "CC(C)(C)NC(=O)N[C@H](C(=O)N1C[C@H]2[C@@H]([C@H]1C(=O)NC(CC1CCC1)C(=O)C(N)=O)C2(C)C)C(C)(C)C", "note": "(stereo partly drawn) [Boceprevir]", "values": [{"measurement": "SVR rates", "setting": "HCV genotype 1 (GT-1)", "result": "≤ 68", "unit": "%"}]}, {"smiles": "COc1c(/C=C/c2ccc(NS(C)(=O)=O)cc2)cc(-c2cc(F)c[nH]c2=O)cc1C(C)(C)C", "note": "[Compound 7, reference compound]", "values": [{"measurement": "activity in the HCV subgenomic replicon assay", "setting": "[1]", "result": "single digit nM"}, {"measurement": "EC50", "setting": "[2]; Hepatitis C virus, GT1A, read-out: GT-1a EC50", "result": 8, "unit": "nM"}, {"measurement": "EC50", "setting": "[3]; Hepatitis C virus, GT1B, read-out: GT-1b EC50", "result": 3, "unit": "nM"}]}, {"smiles": "CC(C)(C)c1cc(-c2cc(F)c[nH]c2=O)c2ncc(-c3ccc(NS(C)(=O)=O)cc3)cc2c1", "note": "[Compound 34]", "values": [{"measurement": "drop in activity", "setting": "[2]; desmethoxy analog vs 33, replicon GT-1a and GT-1b", "result": "4-to 6 fold"}]}, {"smiles": "COc1c(C(C)(C)C)cc(-n2ccc(=O)[nH]c2=O)c2ncc(-c3ccc(NS(C)(=O)=O)cc3)cc12", "note": "[Compound 35, N-[4-[6-tert-Butyl-8-(2,4-dioxopyrimidin-1-yl)-5-methoxy-3-quinolyl]phenyl] methanesulfonamide]", "values": [{"measurement": "Plasma Shift fold", "setting": "[2]", "result": "1.7–2.2 fold"}]}, {"smiles": "COc1c(C(C)(C)C)cc(-n2ccc(=O)[nH]c2=O)c2ccc(-c3ccc(NS(C)(=O)=O)cc3)cc12", "note": "[Compound 36, N-[4-[7-tert-Butyl-5-(2,4-dioxopyrimidin-1-yl)-8-methoxy-2-naphthyl]phenyl] methanesulfonamide]", "values": [{"measurement": "increase in potency against both genotypes with respect to quinoline 35", "setting": "[2]; replicon GT-1a and GT-1b", "result": "2- to 3 fold"}]}, {"smiles": "COc1c(C(C)(C)C)cc(-c2ccc[nH]c2=O)c2ncc(-c3ccc(NS(C)(=O)=O)cc3)cc12", "note": "[Compound 39, N-[4-[6-tert-Butyl-5-methoxy-8-(2-oxo-1H-pyridin-3-yl)-3-quinolyl]phenyl] methanesulfonamide]", "values": [{"measurement": "Plasma Shift fold", "setting": "[2]", "result": "0.8–3.5 fold"}]}, {"smiles": "COc1ccc(-c2cc(C(C)(C)C)c(OC)c3cc(-c4ccc(NS(C)(=O)=O)cc4)cnc23)c(=O)[nH]1", "note": "[Compound 41, N-[4-[6-tert-Butyl-5-methoxy-8-(6-methoxy-2-oxo-1H-pyridin-3-yl)-3-quinolyl]phenyl] methanesulfonamide]", "values": [{"measurement": "concentration at 8 h", "setting": "Pharmacokinetics in rat", "result": 1.22, "unit": "µM"}, {"measurement": "improvement in the 40% HS replicon assay", "setting": "[2]; vs lead compound 7", "result": 6, "unit": "fold"}, {"measurement": "concentration at 8 h", "setting": "Pharmacokinetics in dog", "result": 1.95, "unit": "µM"}, {"measurement": "EC50", "setting": "[4]", "result": 0.26, "unit": "nM"}]}, {"smiles": "COc1c(C(C)(C)C)cc(N2CCCNC2=O)c2ncc(-c3ccc(NS(C)(=O)=O)cc3)cc12", "note": "[Compound 43]", "values": [{"measurement": "decrease in potency against GT-1a", "setting": "[2]; vs dihydrouracil 42", "result": 14, "unit": "fold"}, {"measurement": "decrease in potency against GT-1b", "setting": "[3]; vs dihydrouracil 42", "result": 6, "unit": "fold"}]}, {"smiles": "COc1c(C(C)(C)C)cc(-c2cn(C)c(=O)[nH]c2=O)c2ncc(-c3ccc(NS(C)(=O)=O)cc3)cc12", "note": "[Compound 44]", "values": [{"measurement": "increase in potency against both genotypes with respect to quinoline 35", "setting": "[2]; replicon GT-1a and GT-1b", "result": "~ 2 fold"}]}, {"smiles": "COc1ccc(-c2cc(C(C)(C)C)c(OC)c3cc(N4CC[C@H](CNS(C)(=O)=O)C4)cnc23)c(=O)[nH]1", "note": "[Compound 50, N-[[(3S)-1-[6-tert-butyl-5-methoxy-8-(6-methoxy-2-oxo-1H-pyridin-3-yl)-3-quinolyl]pyrrolidin-3-yl]methyl]methanesulfonamide]", "values": [{"measurement": "concentration at 8 h", "setting": "Pharmacokinetics in rat", "result": 3.5, "unit": "µM"}]}, {"smiles": "COc1c(C2(C(F)F)CC2)cc(-n2ccc(=O)[nH]c2=O)c2ncc(-c3ccc(NS(C)(=O)=O)cc3)cc12", "note": "[Compound 53, N-[4-[6-[1-(Difluoromethyl)cyclopropyl]-8-(2,4-dioxopyrimidin-1-yl)-5-methoxy-3-quinolyl]phenyl]methanesulfonamide]", "values": [{"measurement": "improvement in potency with respect to compounds 51 and 52", "setting": "[2]; replicon GT-1a and GT-1b", "result": "3- to 9 fold"}]}, {"smiles": "CCC[C@H](NC(=O)[C@@H]1[C@H]2CCC[C@H]2CN1C(=O)[C@@H](NC(=O)[C@@H](NC(=O)c1cnccn1)C1CCCCC1)C(C)(C)C)C(=O)C(=O)NC1CC1", "note": "[Telaprevir]", "values": [{"measurement": "SVR rates", "setting": "HCV genotype 1 (GT-1)", "result": "up to 75%"}]}]}
